Experiments:
[1] = Partition coefficient (logP); format: physicochemical; details: octanol/water
Cavia porcellus = species: Cavia porcellus; assay: Ability to bind to guinea pig atrial homogenate; details: Cardiac atrium
Method in brief: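 Guinea pig left and right atria were blotted 90 s, weighed, and homogenized (6%, g/v) in ice-cold 0.067 M Sørensen phosphate buffer, pH 7.4, for three 20-s bursts. Radiolabeled drug (3.3×10^-6 M) was incubated with 4% (g/v) homogenate for 90 min at room temperature under partial saturation. Total aliquot and supernatant after 145000g, 15 h, 25 °C were counted. Result given as log B/F.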

Albumin [2] = biological target: T1, Albumin (Homo sapiens, UniProt P02768); assay: Ability to bind to human serum albumin (HSA)
[3] = Tested for the dissociation constant of the compound; format: ADME
Albumin [4] = biological target: T1, Albumin; assay: Ability to bind to human serum albumin
Method in brief: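 Purified human serum albumin, 4% (g/v), with radiolabeled drug at 3.3×10^-6 M in 0.067 M Sørensen phosphate buffer pH 7.4 (partial saturation). Incubated 90 min at room temperature. Radioactivity counted in an aliquot before and after centrifugation at 145000g for 15 h at 25 °C. Binding expressed as log B/F.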

T1 sequence (P02768 whole entry): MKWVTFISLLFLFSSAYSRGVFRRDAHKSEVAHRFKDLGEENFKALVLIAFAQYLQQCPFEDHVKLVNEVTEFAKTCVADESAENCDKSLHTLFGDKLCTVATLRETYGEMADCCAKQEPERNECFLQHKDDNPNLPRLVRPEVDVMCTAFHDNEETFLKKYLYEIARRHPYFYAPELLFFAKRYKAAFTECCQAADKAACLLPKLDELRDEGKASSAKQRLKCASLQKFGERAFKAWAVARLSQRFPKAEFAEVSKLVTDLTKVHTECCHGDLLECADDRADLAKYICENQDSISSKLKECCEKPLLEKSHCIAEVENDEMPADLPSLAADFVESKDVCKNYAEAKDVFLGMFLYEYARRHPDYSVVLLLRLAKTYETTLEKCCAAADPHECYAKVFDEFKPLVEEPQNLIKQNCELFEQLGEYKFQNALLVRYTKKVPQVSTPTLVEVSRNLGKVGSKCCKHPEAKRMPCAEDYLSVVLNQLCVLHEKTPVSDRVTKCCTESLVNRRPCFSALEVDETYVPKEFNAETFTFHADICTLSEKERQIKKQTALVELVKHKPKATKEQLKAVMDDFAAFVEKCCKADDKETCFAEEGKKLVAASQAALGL

## COCCc1ccc(OCC(O)CNC(C)C)cc1 (configuration not stated) [METOPROLOL]
[1]; read-out: logP
  logP: 2.34

## C=CCc1ccccc1OCC(O)CNC(C)C (configuration not stated) [ALPRENOLOL]
[1]; read-out: logP
  logP: 3.1
Cavia porcellus
  Log B/F: -0.158

## CCC1(c2ccccc2)C(=O)NC(=O)NC1=O [PHENOBARBITAL]
Albumin [2]
  Log B/F: 0.11
[1]; read-out: logP
  logP: 1.43
[3]
  pKa: 7.5

## O=C1CCC(c2ccccc2)(C2CCN(Cc3ccccc3)CC2)C(=O)N1 (configuration not stated) [BENZETIMIDE]
[1]; read-out: logP
  logP: 3.55
Albumin [4]
  Log B/F: 0.087
Cavia porcellus
  Log B/F: -0.184

## CCCNC(C)C(=O)Nc1c(C)csc1C(=O)OC (configuration not stated) [ARTICAINE]
Albumin [2]
  Log B/F: -0.281
[1]
  logP: 2.41
[3]
  pKa: 7.8
Cavia porcellus
  Log B/F: -0.739

## CCC(c1ccccc1)c1c(O)c2ccccc2oc1=O (configuration not stated) [PHENPROCOUMON]
Albumin [2]
  Log B/F: 2.128
[1]; read-out: logP
  logP: 3.62
[3]
  pKa: 5

## COc1ccc(CCN(C)CCCC(C#N)(c2ccc(OC)c(OC)c2)C(C)C)cc1OC (configuration not stated)
[3]
  pKa: 9.2
Cavia porcellus
  Log B/F: 0.114

## C[C@H]1O[C@@H](O[C@H]2[C@@H](O)C[C@H](O[C@H]3[C@@H](O)C[C@H](O[C@H]4CC[C@@]5(C)[C@H](CC[C@@H]6[C@@H]5CC[C@]5(C)[C@@H](C7=CC(=O)OC7)CC[C@]65O)C4)O[C@@H]3C)O[C@@H]2C)C[C@H](O)[C@@H]1O [DIGITOXIN]
Albumin [2]
  Log B/F: 3.222
[1]; read-out: logP
  logP: 1.76

## C[C@@H]1C[C@H]2[C@@H]3CCC4=CC(=O)C=C[C@]4(C)[C@@]3(F)[C@@H](O)C[C@]2(C)[C@@]1(O)C(=O)CO [DEXAMETHASONE]
[1]; read-out: logP
  logP: 1.74

## COc1ccc2c(c1)c(CC(=O)O)c(C)n2C(=O)c1ccc(Cl)cc1 [INDOMETHACIN]
[1]; read-out: logP
  logP: 2

## OC[C@H]1O[C@@](CO)(O[C@H]2O[C@H](CO)[C@@H](O)[C@H](O)[C@H]2O)[C@@H](O)[C@@H]1O
Cavia porcellus
  Log B/F: -4

## O=C(O)[C@H]1O[C@@H](O)[C@H](O)[C@@H](O)[C@@H]1O [GLUCURONATE]
Albumin [2]
  Log B/F: -2
[1]; read-out: logP
  logP: -2.57
[3]
  pKa: 3.2
Cavia porcellus
  Log B/F: -4

Reference: ChEMBL document CHEMBL1121439, “Accumulation of drugs by guinea pig isolated atria. Quantitative correlations” (J Med Chem, 1980)
